Measurements from ChEMBL document CHEMBL3244244, “Folate analogues altered in the C9-N10 bridge region: 11-thiohomofolic acid” (J Med Chem, 1979).
Values after ≈ are worked out from the molar mass of the structure shown. Blank lines part the entries; values can stand above or below the compound they belong to. Active and inactive are the calls of the source. The rule behind the calls is not given here.

Assays:
[1] = test system: Enterococcus faecium; assay: Antifolate activity against Streptococcus faecium ATCC 8043 assessed as growth inhibition; format: functional, organism-based; conditions: for IC50: read-out: I50
[2] = test system: Lacticaseibacillus casei; assay: Antifolate activity against Lactobacillus casei ATCC 7469 assessed as growth inhibition; format: functional, organism-based
[3] = molecular target: Dihydrofolate reductase (Lactobacillus casei) (UniProt P00381); assay: Activity of Lactobacillus casei DHFR; conditions: Lacticaseibacillus casei
Chain of Dihydrofolate reductase (Lactobacillus casei) (P00381 whole entry): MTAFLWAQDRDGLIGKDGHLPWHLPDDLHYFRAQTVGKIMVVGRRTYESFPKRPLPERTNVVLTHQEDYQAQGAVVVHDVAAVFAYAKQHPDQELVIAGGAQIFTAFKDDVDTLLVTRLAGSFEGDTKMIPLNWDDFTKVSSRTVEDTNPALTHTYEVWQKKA
Summary of the method: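 The 7,8-dihydro form of the test folate analogue replaced the natural substrate in the previously described L. casei DHFR assay medium.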

[4] = test system: Enterococcus faecium; assay: Antifolate activity against Streptococcus faecium ATCC 8043 assessed as growth inhibition at 1.6 ug/ml; format: functional, organism-based
Summary of the method: (§1)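 Bacterial growth was run in each organism's own assay medium by earlier-reported methods, with test agent at 1.6 μg/mL.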

[5] = molecular target: T1, Thymidylate synthase (Lactobacillus casei) (UniProt P00469); assay: Inhibition of Lactobacillus casei thymidylate synthase; conditions: Lacticaseibacillus casei
T1 sequence (whole entry): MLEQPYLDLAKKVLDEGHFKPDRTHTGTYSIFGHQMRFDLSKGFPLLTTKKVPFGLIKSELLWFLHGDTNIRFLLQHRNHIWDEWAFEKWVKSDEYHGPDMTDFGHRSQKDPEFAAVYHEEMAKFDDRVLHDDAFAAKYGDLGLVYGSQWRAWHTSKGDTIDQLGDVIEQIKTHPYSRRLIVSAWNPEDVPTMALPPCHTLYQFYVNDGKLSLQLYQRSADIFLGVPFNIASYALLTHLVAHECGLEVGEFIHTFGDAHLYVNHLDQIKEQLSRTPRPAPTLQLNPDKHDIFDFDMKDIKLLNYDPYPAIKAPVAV

[6] = test system: Lacticaseibacillus casei; assay: Antifolate activity against Lactobacillus casei ATCC 7469 assessed as growth inhibition at 1.6 ug/ml; format: functional, organism-based; summary of the method: as §1
[7] = molecular target: Dihydrofolate reductase (Lactobacillus casei) (UniProt P00381); assay: Inhibition of Lactobacillus casei DHFR; conditions: Lacticaseibacillus casei

Compound: Nc1nc(=O)c2c([nH]1)NCC(CCSc1ccc(C(=O)N[C@@H](CCC(=O)O)C(=O)O)cc1)N2 (some centres not stated)
- IC50 [1]: 1.2 ng/mL (≈ 2.52 nM)
- I50 [2]: 8 ×10⁻⁷ g/ml

Compound: Nc1nc(=O)c2c([nH]1)NCC(CCNc1ccc(C(=O)N[C@@H](CCC(=O)O)C(=O)O)cc1)N2 (some centres not stated)
- IC50 [1]: 0.7 ng/mL (≈ 1.52 nM)

Compound: Nc1nc(=O)c2nc(COc3ccc(C(=O)N[C@@H](CCC(=O)O)C(=O)O)cc3)cnc2[nH]1
- growth inhibition (GI) [1]: Active
- growth inhibition (GI) [2]: Active

Compound: Nc1nc2ncc(CCSc3ccc(C(=O)O)cc3)nc2c(=O)[nH]1
- growth inhibition (GI) [1]: inactive
- growth inhibition (GI) [2]: inactive

Compound: Nc1nc(=O)c2nc(CSc3ccc(C(=O)N[C@@H](CCC(=O)O)C(=O)O)cc3)cnc2[nH]1
- growth inhibition (GI) [1]: Active
- growth inhibition (GI) [2]: Active

- Activity [3]: inactive
- inhibition [5]: inactive
- inhibition [7]: inactive
Compound: Nc1nc(O)c2nc(CCSc3ccc(C(=O)N[C@@H](CCC(=O)O)C(=O)O)cc3)cnc2n1
- growth inhibition (GI) [4]: inactive
- growth inhibition (GI) [6]: inactive

- Activity [3]: Active
Compound: Nc1nc(=O)c2c([nH]1)NCC(CCSc1ccc(C(=O)N[C@@H](CCC(=O)O)C(=O)O)cc1)=N2

Compound: COC(=O)c1ccc(SCCc2cnc3nc(N)[nH]c(=O)c3n2)cc1
- growth inhibition (GI) [1]: inactive
- growth inhibition (GI) [2]: inactive
